The values below come from ChEMBL document CHEMBL1159346, “Antineoplastic agents. 488. Isolation and structure of yukonin from a yukon territory fungus” (2003).

The GI50 is the concentration that inhibits growth by half. As usually defined, the MIC is the smallest concentration in the dilution series that meets the test's criterion for growth inhibition.

Holding throughout (type): functional
Test [1] relates to BXPC-3. As to the kind of experiment: Cytotoxicity against human BxPC3 cells.
Test [2] deals with KM-20L2. As to the kind of experiment: Cytotoxicity against human KM20L2 cells.
Test [3] concerns Cryptococcus neoformans. As to the kind of experiment: Antimicrobial activity against Cryptococcus neoformans by broth microdilution method. The essentials: (§1)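 Yeast strains: Candida albicans ATCC 90028 and Cryptococcus neoformans ATCC 90112. Tested by broth microdilution following the NCCLS reference broth dilution method for yeasts. The MIC was read as the lowest compound concentration giving no visible growth (optically clear wells).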
On the technique in general: Dilution methods test growth across graded concentrations, often in twofold steps.

Test [4] has as its system DU-145. Briefly: Cytotoxicity against human DU145 cells.
In test [5] the test system is NCI-H460. As to the kind of experiment: Cytotoxicity against human NCI-H460 cells.
Test [6] relates to Candida albicans. Briefly: Antimicrobial activity against Candida albicans by broth microdilution method. Summed up: as §1
For test [7], the system named is P388. Briefly: Cytotoxicity against mouse P388 cells.
Test [8] has as its system SF-268. Briefly: Cytotoxicity against human SF268 cells.
The subject of test [9] is MCF7. As to the kind of experiment: Cytotoxicity against human MCF7 cells.

In brackets after ≈: the same amount, converted by molar mass.

Turning to `C[C@@]12CCC[C@]3(C)C4=CC(=O)OCC4=C[C@@H](OC1=O)[C@@H]23`, the GI50 in test [1] was 1.8 µg/mL (≈ 6.56 µM); in [2] it was 0.45 µg/mL (≈ 1.64 µM); in [4] it was 0.34 µg/mL (≈ 1.24 µM); in test [5] it was 0.48 µg/mL (≈ 1.75 µM); in test [7], 0.31 µg/mL (≈ 1.13 µM); in test [8], 0.57 µg/mL (≈ 2.08 µM). In test [9], this molecule gave a GI50 of 0.69 µg/mL (≈ 2.52 µM). Moreover, the MIC was found to be 16 µg/mL (≈ 58.3 µM) in test [3] and 64 µg/mL (≈ 233 µM) in [6].
`C[C@@]12CCC[C@]3(C)C4=CC(=O)O[C@@H](O)C4=C[C@@H](OC1=O)[C@@H]23` [YUKONIN]: the GI50 in test [1] was 5.6 µg/mL (≈ 19.3 µM); in [2], 3.6 µg/mL (≈ 12.4 µM); in test [4], 2.9 µg/mL (≈ 9.99 µM); in test [5], 4.1 µg/mL (≈ 14.1 µM); in [7] it was over 10 µg/mL; in test [8], 2.9 µg/mL (≈ 9.99 µM). In test [9], this molecule returned a GI50 of 4 µg/mL (≈ 13.8 µM). Further, the minimal inhibitory concentration (MIC) was 64 µg/mL (≈ 220 µM) in [3] and over 64 µg/mL in test [6].
For `CO[C@H]1OC(=O)C=C2C1=C[C@H]1OC(=O)[C@@]3(C)CCC[C@@]2(C)[C@@H]13`, the GI50 was 0.36 µg/mL (≈ 1.18 µM) in test [1]; 0.21 µg/mL (≈ 0.69 µM) in [2]; 0.14 µg/mL (≈ 0.46 µM) in test [4]; 0.24 µg/mL (≈ 0.789 µM) in test [5]; 4.1 µg/mL (≈ 13.5 µM) in test [7]; 0.24 µg/mL (≈ 0.789 µM) in test [8]. The same molecule displayed a GI50 in [9] of 0.33 µg/mL (≈ 1.08 µM). The results for the MIC in test [3] and in test [6] were 2 µg/mL (≈ 6.57 µM) and 8 µg/mL (≈ 26.3 µM), respectively.
